Type in all cases: functional, cell-based
The test system of one assay is MCF7. Nature of the assay: Cytotoxicity against human MCF7 cells after 48 hrs by MTT assay. The following applies: MCF7, 48 h. The procedure, abridged:
(§1)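 Cells grown in RPMI-1640 or DMEM with 10% FBS, 37 °C, 5% CO2. Seeded at 1 × 10^5 cells/mL; adherent lines allowed 12 h to attach, suspension cells seeded just before dosing. Compounds at various concentrations in triplicate, 48 h. MTT (100 μg per well) 4 h at 37 °C, SDS lysis, OD 595 nm; IC50 by Reed and Muench method.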
(Formazan colour is commonly taken as a measure of viable cells.)

A short description of assay [1]: Cytotoxicity against human […] cells after 48 hrs by MTT assay. The procedure, abridged: as §1
In the next assay the test system is A549. Nature of the assay: Cytotoxicity against human A549 cells after 48 hrs by MTT assay. The following applies: A549, 48 h. The procedure, abridged: as §1
The subject of a further assay is HL-60. Nature of the assay: Cytotoxicity against human HL60 cells after 48 hrs by MTT assay. The settings on record: HL-60, 48 h. The procedure, abridged: as §1

One may read the IC50 as the point on the concentration scale where inhibition reaches its midpoint.

For `CC(C)=CCC/C(C)=C/CC/C(C)=C/CC12C(=O)C=C(C)C(=O)C1(O)Oc1c3c(c(O)c(C)c12)O[C@](C)(CC/C=C(\C)CCC=C(C)C)C=C3` (stereo partly drawn) [ALBATRELIN F], the IC50 (in the assay on MCF7; in assay [1]; with A549; in the assay with HL-60) was above 40 µM throughout.

For the compound `CC(C)=CCC/C(C)=C/CC/C(C)=C/Cc1c(O)cc(C)c2c1oc1c3c(c(O)c(C)c12)O[C@](C)(CC/C=C(\C)CCC=C(C)C)C=C3` [ALBATRELIN D], the IC50 (in the assay on MCF7; in assay [1]; in the assay with A549; in the assay on HL-60) was above 40 µM in each case.

Take `CC(C)=CCC/C(C)=C/CC[C@]1(C)C=Cc2c(C)cc(O)cc2O1` [ALBATRELIN C]: the IC50 (in the assay with MCF7; in assay [1]; with A549; with HL-60) was above 40 µM each time.

For `COc1cc(C)c(O)c2c1C=C[C@@](C)(CC/C=C(\C)CCC=C(C)C)O2` [ALBATRELIN B], the IC50 (in the assay with MCF7; in assay [1]; in the assay on A549; in the assay on HL-60) was above 40 µM in each case.

`COC(=O)c1c(O)cc(O)c(C/C=C(\C)CC/C=C(\C)CCC=C(C)C)c1C` [ALBATRELIN A]: the IC50 (with MCF7; in assay [1]; in the assay with A549; in the assay with HL-60) was above 40 µM throughout.

Turning to `CC(C)=CCC/C(C)=C/CC[C@]1(C)C=Cc2c(O)cc(C)cc2O1` [CONFLUENTIN], the IC50 was 23 µM with MCF7, 17.1 µM in assay [1], 18.5 µM in the assay on A549 and 15.1 µM in the assay with HL-60.

Take `CC(C)=CCC/C(C)=C/CC/C(C)=C/CC1=C(O)C(=O)C(C)=C(c2c(O)cc(O)c(C/C=C(\C)CC/C=C(\C)CCC=C(C)C)c2C)C1=O` [ALBATRELIN E]: the IC50 (with MCF7; in assay [1]; in the assay on A549; in the assay on HL-60) was above 40 µM throughout.

Source of the values: ChEMBL document CHEMBL2331437, “Meroterpenoid pigments from the basidiomycete Albatrellus ovinus” (J Nat Prod, 2013).
